Published values from different studies.
Protocols differ between the studies behind these lines.
Read-out: cell growth or viability

The inhibition of `CC1=C(O)C(=O)C=C2C1=CC=C1[C@@]2(C)CC[C@@]2(C)[C@@H]3C[C@](C)(C(=O)O)CC[C@]3(C)CC[C@]12C` is reported as 92% (HepG2; MTT; 20 µM).
`O=c1ccc2ccc3occc3c2o1` gave an IC50 of 13.8 µM (HepG2; WST-1; 48 h).
The inhibition of `N.N.[Cl][Pt][Cl]` is reported as 76.4% (Huh-7; MTT; 20 µM).
The IC50 of `COc1cc(OC)c(/C=C/S(=O)(=O)Nc2ccc(OC)c(N)c2)c(OC)c1` is reported as 0.004 µM (RF1; trypan blue; 96 h).
`N.N.[Cl][Pt][Cl]` has a GI50 of 1.1 mg/L (CCD-18Co; ATP luminescence).
The IC50 of `CC[C@@]1(O)C(=O)OCc2c1cc1n(c2=O)Cc2cc3cc4c(cc3nc2-1)OCO4` is reported as 0.022 µM (HepG2; MTT; 72 h).
`N.N.O=C([O-])C1(C(=O)[O-])CCC1.[Pt+2]` has an IC50 of 27 µM (PNT2; MTT; 96 h).
For `CC[C@@]1(OC(=O)[C@@H](N)C(C)C)C(=O)OCc2c1cc1n(c2=O)Cc2cc3cc4c(cc3nc2-1)OCO4`, the IC50 was 0.087 µM (HepG2; MTT).
For `N.N.[Cl][Pt][Cl]`, the EC50 was 1.8 µM (A-431; SRB).
`CC[C@@]1(OC(=O)C(C)c2ccc(CC(C)C)cc2)C(=O)OCc2c1cc1n(c2=O)Cc2cc3cc4c(cc3nc2-1)OCO4` (stereo partly shown) has an IC50 of over 5 µM (HepG2; MTT).
For `C=CC(=O)Nc1cc(Nc2nccc(-c3cn(C)c4ccccc34)n2)c(OC)cc1N(C)CCN(C)C`, the GI50 was 3.75 µM (NCI-H292; ATP luminescence; 72 h).
`CC[C@@]1(OC(=O)[C@@H](N)CCSC)C(=O)OCc2c1cc1n(c2=O)Cc2cc3cc4c(cc3nc2-1)OCO4` gave an IC50 of 0.113 µM (HepG2; MTT).
`CCOC(=O)C1=C(N)N(c2ccc(C(=O)OCC)cc2)C(O)=C(C#N)C12C(=O)Nc1ccccc12` (stereo not shown) has a viability of 33.9% (HepG2; MTT; 12.5 µM; 24 h).
